# In ChEMBL document CHEMBL3352584, “Novel DNA gyrase inhibiting spiropyrimidinetriones with a benzisoxazole scaffold: SAR and in vivo characterization” (J Med Chem, 2014):
# pIC50: −log10 of the molar value.
# Tested on: not listed separately
# Assay: Fraction unbound in mouse plasma at 10 uM after 16 hrs by LC-MS/MS analysis
# Assay type: ADME, cell-free
# Settings: not given
# Method in brief: (§1)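 Compound at 10 μM in human, rat or mouse plasma, equilibrium dialysis against buffer at 37 °C for 16 h. Buffer and plasma concentrations measured by LC-MS/MS, and the free fraction taken from their ratio.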
row,SMILES,"fraction unbound at 16 h, 10 µM"
1,C[C@@H]1CN2c3c(cc4c(C(F)F)noc4c3F)CC3(C(=O)NC(=O)NC3=O)[C@H]2[C@H](C)O1,0.044
2,C[C@@H]1CN2c3c(cc4c(C(F)(F)F)noc4c3F)CC3(C(=O)NC(=O)NC3=O)[C@H]2[C@H](C)O1,0.078

# Tested on: not listed separately
# Assay: Clearance in mouse at 3 mg/kg, iv or at 10 mg/kg, po by LC-MS/MS method
# Assay type: ADME, organism-based
# Settings: in vivo
# Method in brief: (§2)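 Male mice (CD-1) or male Wistar Hannover rats, three per experiment, given a 15 min iv infusion at 3 mg/kg or oral dosing at 10 mg/kg. Vehicle was DMA:TEG:saline 40/40/20 for mice and meglumine/cyclodextrin for rats. Serial jugular blood was taken over 0–24 h, plasma analysed by LC-MS/MS, and a noncompartmental analysis used. Mean values are given.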
row,SMILES,clearance [mL/min/kg]
1,C[C@@H]1CN2c3c(cc4c(C(F)F)noc4c3F)CC3(C(=O)NC(=O)NC3=O)[C@H]2[C@H](C)O1,47
2,C[C@@H]1CN2c3c(cc4c(C(F)(F)F)noc4c3F)CC3(C(=O)NC(=O)NC3=O)[C@H]2[C@H](C)O1,46

# Tested on: not listed separately
# Assay: Bioavailability in mouse at 3 mg/kg, iv or at 10 mg/kg, po by LC-MS/MS method
# Assay type: ADME, organism-based
# Settings: in vivo
# Method in brief: as §2
row,SMILES,bioavailability [%]
1,C[C@@H]1CN2c3c(cc4c(C(F)F)noc4c3F)CC3(C(=O)NC(=O)NC3=O)[C@H]2[C@H](C)O1,95
2,C[C@@H]1CN2c3c(cc4c(C(F)(F)F)noc4c3F)CC3(C(=O)NC(=O)NC3=O)[C@H]2[C@H](C)O1,63

# Tested on: not listed separately
# Assay: Fraction unbound in rat plasma at 10 uM after 16 hrs by LC-MS/MS analysis
# Assay type: ADME, cell-free
# Settings: not given
# Method in brief: as §1
row,SMILES,"fraction unbound at 16 h, 10 µM"
1,C[C@@H]1CN2c3c(cc4c(C(F)F)noc4c3F)CC3(C(=O)NC(=O)NC3=O)[C@H]2[C@H](C)O1,0.043
2,C[C@@H]1CN2c3c(cc4c(C(F)(F)F)noc4c3F)CC3(C(=O)NC(=O)NC3=O)[C@H]2[C@H](C)O1,0.078

# Tested on: not listed separately
# Assay: Clearance in rat at 3 mg/kg, iv or at 10 mg/kg, po by LC-MS/MS method
# Assay type: ADME, organism-based
# Settings: in vivo
# Method in brief: as §2
row,SMILES,clearance [mL/min/kg]
1,C[C@@H]1CN2c3c(cc4c(C(F)F)noc4c3F)CC3(C(=O)NC(=O)NC3=O)[C@H]2[C@H](C)O1,1
2,C[C@@H]1CN2c3c(cc4c(C(F)(F)F)noc4c3F)CC3(C(=O)NC(=O)NC3=O)[C@H]2[C@H](C)O1,2.3

# Tested on: not listed separately
# Assay: Bioavailability in rat at 3 mg/kg, iv or at 10 mg/kg, po by LC-MS/MS method
# Assay type: ADME, organism-based
# Settings: in vivo
# Method in brief: as §2
row,SMILES,bioavailability [%]
1,C[C@@H]1CN2c3c(cc4c(C(F)F)noc4c3F)CC3(C(=O)NC(=O)NC3=O)[C@H]2[C@H](C)O1,87
2,C[C@@H]1CN2c3c(cc4c(C(F)(F)F)noc4c3F)CC3(C(=O)NC(=O)NC3=O)[C@H]2[C@H](C)O1,60

# Biological target: DNA gyrase (Escherichia coli, UniProt P0AES4+P0AES6)
# Assay: Inhibition of Escherichia coli DNA gyrase using fluorescence-tagged DNA by fluorescenct polarization assay
# Assay type: protein-complex assay
# Settings: not given
# Method in brief: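 E. coli DNA gyrase supercoiling assay. The read-out was differential binding of a fluorescence-tagged DNA to relaxed versus supercoiled DNA, giving IC50.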
row,SMILES,pIC50
1,C[C@@H]1CN2c3c(cc4c(C(F)F)noc4c3F)CC3(C(=O)NC(=O)NC3=O)[C@H]2[C@H](C)O1,6.32
2,Cc1noc2c(F)c3c(cc12)CC1(C(=O)NC(=O)NC1=O)C1C(C)OC(C)CN31 (racemic),6.42
3,C[C@@H]1CN2c3c(cc4c(Cl)noc4c3F)CC3(C(=O)NC(=O)NC3=O)[C@H]2[C@H](C)O1,6.68
4,C[C@@H]1CN2c3c(cc4c(C(F)(F)F)noc4c3F)CC3(C(=O)NC(=O)NC3=O)[C@H]2[C@H](C)O1,6.21

# Tested on: not listed separately
# Assay: Fraction unbound in human plasma at 10 uM after 16 hrs by LC-MS/MS analysis
# Assay type: ADME, cell-free
# Settings: not given
# Method in brief: as §1
row,SMILES,"fraction unbound at 16 h, 10 µM"
1,C[C@@H]1CN2c3c(cc4c(C(F)F)noc4c3F)CC3(C(=O)NC(=O)NC3=O)[C@H]2[C@H](C)O1,0.028
2,Cc1noc2c(F)c3c(cc12)CC1(C(=O)NC(=O)NC1=O)C1C(C)OC(C)CN31 (racemic),0.063
3,C[C@@H]1CN2c3c(cc4c(Cl)noc4c3F)CC3(C(=O)NC(=O)NC3=O)[C@H]2[C@H](C)O1,< 0.01
4,C[C@@H]1CN2c3c(cc4c(C(F)(F)F)noc4c3F)CC3(C(=O)NC(=O)NC3=O)[C@H]2[C@H](C)O1,< 0.01

# Tested on: not listed separately
# Assay: Solubility of the compound
# Assay type: physicochemical
# Settings: not given
row,SMILES,solubility [µM]
1,C[C@@H]1CN2c3c(cc4c(C(F)F)noc4c3F)CC3(C(=O)NC(=O)NC3=O)[C@H]2[C@H](C)O1,> 1000
2,Cc1noc2c(F)c3c(cc12)CC1(C(=O)NC(=O)NC1=O)C1C(C)OC(C)CN31 (racemic),> 1000
3,C[C@@H]1CN2c3c(cc4c(Cl)noc4c3F)CC3(C(=O)NC(=O)NC3=O)[C@H]2[C@H](C)O1,> 1000
4,C[C@@H]1CN2c3c(cc4c(C(F)(F)F)noc4c3F)CC3(C(=O)NC(=O)NC3=O)[C@H]2[C@H](C)O1,53

# Tested on: Streptococcus pneumoniae
# Assay: Antimicrobial activity against Streptococcus pneumoniae by broth microdilution method
# Assay type: functional
# Settings: not given
# Method in brief: (§3)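 Broth microdilution following CLSI guidelines. Values under 12.5 μM are averages of three or more replicates.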
row,SMILES,MIC [µM]
1,C[C@@H]1CN2c3c(cc4c(C(F)F)noc4c3F)CC3(C(=O)NC(=O)NC3=O)[C@H]2[C@H](C)O1,3.1
2,Cc1noc2c(F)c3c(cc12)CC1(C(=O)NC(=O)NC1=O)C1C(C)OC(C)CN31 (racemic),21
3,C[C@@H]1CN2c3c(cc4c(Cl)noc4c3F)CC3(C(=O)NC(=O)NC3=O)[C@H]2[C@H](C)O1,12
4,C[C@@H]1CN2c3c(cc4c(C(F)(F)F)noc4c3F)CC3(C(=O)NC(=O)NC3=O)[C@H]2[C@H](C)O1,12

# Tested on: Streptococcus pyogenes
# Assay: Antimicrobial activity against Streptococcus pyogenes by broth microdilution method
# Assay type: functional
# Settings: not given
# Method in brief: as §3
row,SMILES,MIC [µM]
1,C[C@@H]1CN2c3c(cc4c(C(F)F)noc4c3F)CC3(C(=O)NC(=O)NC3=O)[C@H]2[C@H](C)O1,1.2
2,C[C@@H]1CN2c3c(cc4c(Cl)noc4c3F)CC3(C(=O)NC(=O)NC3=O)[C@H]2[C@H](C)O1,6.2
3,C[C@@H]1CN2c3c(cc4c(C(F)(F)F)noc4c3F)CC3(C(=O)NC(=O)NC3=O)[C@H]2[C@H](C)O1,3.1

# Tested on: Staphylococcus aureus
# Assay: Antimicrobial activity against methicillin-sensitive Staphylococcus aureus by broth microdilution method
# Assay type: functional
# Settings: not given
# Method in brief: as §3
row,SMILES,MIC [µM]
1,C[C@@H]1CN2c3c(cc4c(C(F)F)noc4c3F)CC3(C(=O)NC(=O)NC3=O)[C@H]2[C@H](C)O1,0.39
2,Cc1noc2c(F)c3c(cc12)CC1(C(=O)NC(=O)NC1=O)C1C(C)OC(C)CN31 (racemic),2.8
3,C[C@@H]1CN2c3c(cc4c(Cl)noc4c3F)CC3(C(=O)NC(=O)NC3=O)[C@H]2[C@H](C)O1,0.39
4,C[C@@H]1CN2c3c(cc4c(C(F)(F)F)noc4c3F)CC3(C(=O)NC(=O)NC3=O)[C@H]2[C@H](C)O1,0.78

# Tested on: Staphylococcus aureus
# Assay: Antimicrobial activity against methicillin-resistant and quinolone-resistant Staphylococcus aureus by broth microdilution method
# Assay type: functional
# Settings: not given
# Method in brief: as §3
row,SMILES,MIC [µM]
1,C[C@@H]1CN2c3c(cc4c(C(F)F)noc4c3F)CC3(C(=O)NC(=O)NC3=O)[C@H]2[C@H](C)O1,0.39
2,Cc1noc2c(F)c3c(cc12)CC1(C(=O)NC(=O)NC1=O)C1C(C)OC(C)CN31 (racemic),2.5
3,C[C@@H]1CN2c3c(cc4c(Cl)noc4c3F)CC3(C(=O)NC(=O)NC3=O)[C@H]2[C@H](C)O1,0.78
4,C[C@@H]1CN2c3c(cc4c(C(F)(F)F)noc4c3F)CC3(C(=O)NC(=O)NC3=O)[C@H]2[C@H](C)O1,1.6

# Tested on: Haemophilus influenzae
# Assay: Antimicrobial activity against Haemophilus influenzae by broth microdilution method
# Assay type: functional
# Settings: not given
# Method in brief: as §3
row,SMILES,MIC [µM]
1,C[C@@H]1CN2c3c(cc4c(C(F)F)noc4c3F)CC3(C(=O)NC(=O)NC3=O)[C@H]2[C@H](C)O1,0.62
2,Cc1noc2c(F)c3c(cc12)CC1(C(=O)NC(=O)NC1=O)C1C(C)OC(C)CN31 (racemic),2.5
3,C[C@@H]1CN2c3c(cc4c(Cl)noc4c3F)CC3(C(=O)NC(=O)NC3=O)[C@H]2[C@H](C)O1,25
4,C[C@@H]1CN2c3c(cc4c(C(F)(F)F)noc4c3F)CC3(C(=O)NC(=O)NC3=O)[C@H]2[C@H](C)O1,1.6

# Tested on: Escherichia coli
# Assay: Antimicrobial activity against Escherichia coli by broth microdilution method
# Assay type: functional
# Settings: not given
# Method in brief: as §3
row,SMILES,MIC [µM]
1,C[C@@H]1CN2c3c(cc4c(C(F)F)noc4c3F)CC3(C(=O)NC(=O)NC3=O)[C@H]2[C@H](C)O1,25
2,Cc1noc2c(F)c3c(cc12)CC1(C(=O)NC(=O)NC1=O)C1C(C)OC(C)CN31 (racemic),100
3,C[C@@H]1CN2c3c(cc4c(Cl)noc4c3F)CC3(C(=O)NC(=O)NC3=O)[C@H]2[C@H](C)O1,25
4,C[C@@H]1CN2c3c(cc4c(C(F)(F)F)noc4c3F)CC3(C(=O)NC(=O)NC3=O)[C@H]2[C@H](C)O1,25

# Tested on: Escherichia coli
# Assay: Antimicrobial activity against tolC-deficient Escherichia coli by broth microdilution method
# Assay type: functional
# Settings: not given
# Method in brief: as §3
row,SMILES,MIC [µM]
1,C[C@@H]1CN2c3c(cc4c(C(F)F)noc4c3F)CC3(C(=O)NC(=O)NC3=O)[C@H]2[C@H](C)O1,≤ 0.2
2,Cc1noc2c(F)c3c(cc12)CC1(C(=O)NC(=O)NC1=O)C1C(C)OC(C)CN31 (racemic),0.3
3,C[C@@H]1CN2c3c(cc4c(Cl)noc4c3F)CC3(C(=O)NC(=O)NC3=O)[C@H]2[C@H](C)O1,6.2
4,C[C@@H]1CN2c3c(cc4c(C(F)(F)F)noc4c3F)CC3(C(=O)NC(=O)NC3=O)[C@H]2[C@H](C)O1,≤ 0.2

# Tested on: Staphylococcus aureus
# Assay: Antimicrobial activity against methicillin-sensitive Staphylococcus aureus by broth microdilution method in presence of 50% human serum
# Assay type: functional
# Settings: not given
# Method in brief: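 CLSI broth microdilution against methicillin-sensitive S. aureus, run with 50% human serum added to the medium to reflect plasma protein binding. Values under 12.5 μM are averages of three or more replicates.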
row,SMILES,MIC [µM]
1,C[C@@H]1CN2c3c(cc4c(C(F)F)noc4c3F)CC3(C(=O)NC(=O)NC3=O)[C@H]2[C@H](C)O1,3.1
2,C[C@@H]1CN2c3c(cc4c(Cl)noc4c3F)CC3(C(=O)NC(=O)NC3=O)[C@H]2[C@H](C)O1,12
3,C[C@@H]1CN2c3c(cc4c(C(F)(F)F)noc4c3F)CC3(C(=O)NC(=O)NC3=O)[C@H]2[C@H](C)O1,100
